Values after ≈ are worked out from the molar mass of the structure shown.
Legend:
H. pylori ATCC 43504 [1] = assay: Broth dilution bioassay MIC/MBC, ATCC 43504; format: cell-based; settings: Helicobacter pylori; for MIC: ATCC43504, 48 h; for MBC: ATCC43504, 72 h
H. pylori ATCC 51932 = assay: Broth dilution bioassay MIC/MBC, ATCC 51932; format: cell-based; settings: Helicobacter pylori; for MIC: ATCC51932, 48 h; for MBC: ATCC51932, 72 h
H. pylori OX.22 = assay: Broth dilution bioassay MIC/MBC, OX.22; format: cell-based; settings: Helicobacter pylori; for MIC: OX.22, 48 h; for MBC: OX.22, 72 h
H. pylori OX.63 = assay: Broth dilution bioassay MIC/MBC, OX.63; format: cell-based, Helicobacter pylori; settings: for MIC: H. pylori OX.63, broth dilution, 48 h; for MBC: OX.63, 72 h
H. pylori OX.64 = assay: Broth dilution bioassay MIC/MBC, OX.64; format: cell-based, Helicobacter pylori; settings: for MIC: H. pylori OX.64, broth dilution, 48 h; for MBC: OX.64, 72 h
H. pylori OX.67 = assay: Broth dilution bioassay MIC/MBC, OX.67; format: cell-based, Helicobacter pylori; settings: Helicobacter pylori; for MIC: OX.67, 48 h, H. pylori OX.67, broth dilution, 48 h; for MBC: OX.67, 72 h
H. pylori OX.83 = assay: Broth dilution bioassay MIC/MBC, OX.83; format: cell-based, Helicobacter pylori; settings: Helicobacter pylori; for MIC: OX.83, 48 h, H. pylori OX.83, broth dilution, 48 h; for MBC: OX.83, 72 h
[2] = tested on: test strains of H. pylori; assay: Broth dilution bioassay MIC/MBC, text summary over test strains; format: cell-based; settings: Helicobacter pylori
H. pylori ATCC 43504 [3] = assay: Time-killing assay; format: cell-based, Helicobacter pylori
Summary of the method: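 H. pylori ATCC 43504 in 10% NBS-supplemented Brucella broth in 96-well plates, by broth microdilution. Inoculum suspension 5×10^6 CFU/mL; DMSO final ≤2.5%. Test compound was used at concentrations from MIC to MBC, alongside an untreated control. Viability was counted by plate colony count at 0, 6, 12, 18, 24, 36 and 48 h.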

[4] = tested on: H. pylori ATCC 43504 biofilm formation; assay: Biofilm formation inhibitory assay; format: cell-based, Helicobacter pylori; settings: 48 h
H. pylori ATCC 43504 [5] = assay: Effect on morphology; format: cell-based, Helicobacter pylori
[6] = Sulforhodamine cytotoxicity assay, MCF7; format: cell-based; settings: human, MCF7 cells
Summary of the method: (§1)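 Cells were grown in EMEM with 10% FBS, 2 mM L-glutamine, 20 mM HEPES and antibiotics at 37 °C, 5% CO2. Passages were 4–20 for HeLa, MCF7 and Jurkat, and 2–5 for fibroblasts. Seeding per well for 24 h: HeLa 5×10^3, MCF7 and fibroblast 10^4, Jurkat 5×10^4. Test compound (0–200 mg/L, in DMSO) was added for 48 h. Cells were fixed with cold TCA, stained with 0.2% SRB, solubilised in 10 mM Tris and read at 492 nm. Camptothecin was the positive control. Triplicates, three independent experiments.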

[7] = Sulforhodamine cytotoxicity assay, Jurkat; format: cell-based; settings: human, Jurkat cells
Summary of the method: as §1

[8] = Sulforhodamine cytotoxicity assay, HeLa; format: cell-based; settings: human, HeLa cells
Summary of the method: as §1

[9] = Sulforhodamine cytotoxicity assay, fibroblast; format: cell-based; settings: human, fibroblast cells derived from human foreskins
Summary of the method: as §1

[10] = Sulforhodamine cytotoxicity assay, text summary over four cell lines; format: cell-based; settings: human
Summary of the method: as §1

[11] = target: H. pylori ATCC 43504 urease (Helicobacter pylori, UniProt P69996); assay: Urease inhibition, salicylate-hypochlorite method; format: biochemical; settings: for slope ± SE: slope of dose-response curve of percentage of urease inhibition
Summary of the method: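 Crude H. pylori ATCC 43504 urease, 0.25 μg (0.04 U), in EDTA–sodium phosphate buffer pH 7.3, was preincubated with test compound at 37 °C for 90 min at 50 rpm. Urea solution (10 mM, as added) was then incubated for 30 min. Ammonia was measured by the salicylate–nitroprusside/alkaline hypochlorite method at 625 nm. Thiourea was the reference inhibitor. IC50 is molar. Triplicates, three independent experiments.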

[12] = Helicobacter pylori, OX.63, 48 h
[13] = Helicobacter pylori, OX.64, 48 h

Sequence of H. pylori ATCC 43504 urease (P69996 whole entry): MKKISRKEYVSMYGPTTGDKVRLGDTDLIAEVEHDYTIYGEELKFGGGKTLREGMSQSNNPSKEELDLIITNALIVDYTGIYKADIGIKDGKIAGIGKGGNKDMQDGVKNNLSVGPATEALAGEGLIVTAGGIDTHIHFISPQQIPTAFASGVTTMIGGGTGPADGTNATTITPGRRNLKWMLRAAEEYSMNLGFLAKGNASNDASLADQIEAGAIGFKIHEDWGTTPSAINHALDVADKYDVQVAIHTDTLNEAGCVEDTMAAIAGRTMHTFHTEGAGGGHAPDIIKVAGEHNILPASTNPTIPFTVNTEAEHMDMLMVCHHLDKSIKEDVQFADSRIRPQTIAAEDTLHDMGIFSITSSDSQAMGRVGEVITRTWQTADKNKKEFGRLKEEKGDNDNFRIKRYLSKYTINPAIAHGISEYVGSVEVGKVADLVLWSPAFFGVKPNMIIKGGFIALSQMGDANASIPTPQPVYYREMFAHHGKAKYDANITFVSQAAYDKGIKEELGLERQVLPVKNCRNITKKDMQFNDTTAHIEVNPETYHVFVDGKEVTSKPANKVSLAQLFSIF
Sequence of H. pylori ATCC 43504 urease (P14916 whole entry partner): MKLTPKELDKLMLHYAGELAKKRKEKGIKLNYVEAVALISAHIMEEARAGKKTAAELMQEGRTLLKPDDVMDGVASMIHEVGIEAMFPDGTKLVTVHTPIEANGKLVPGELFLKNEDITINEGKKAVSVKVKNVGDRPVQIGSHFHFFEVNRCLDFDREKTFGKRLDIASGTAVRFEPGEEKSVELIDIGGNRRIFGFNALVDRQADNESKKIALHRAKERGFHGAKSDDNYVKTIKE

Row | SMILES | MIC (H. pylori ATCC 43504 [1]) [µg/mL] | MBC (H. pylori ATCC 43504 [1]) [µg/mL] | MIC (H. pylori ATCC 51932) [µg/mL] | MBC (H. pylori ATCC 51932) [µg/mL] | MIC (H. pylori OX.22) [µg/mL] | MBC (H. pylori OX.22) [µg/mL] | MIC (H. pylori OX.63; [12]) [µg/mL] | MBC (H. pylori OX.63; Helicobacter pylori) [µg/mL] | MIC (H. pylori OX.64) [µg/mL] | MIC (H. pylori OX.64; [13]) [µg/mL] | MBC (H. pylori OX.64; Helicobacter pylori) [µg/mL] | MIC (H. pylori OX.67) [µg/mL] | MBC (H. pylori OX.67) [µg/mL] | MIC (H. pylori OX.83) [µg/mL] | MBC (H. pylori OX.83) [µg/mL] | MIC ([2]; ATCC51932) [µg/mL] | conversion to the coccoid form (H. pylori ATCC 43504 [5]; 500 mg/L) [%] | conversion to the coccoid form (H. pylori ATCC 43504 [5]; 1000 mg/L) [%] | CC50 at 48 h [6] [µg/mL] | CC50 at 48 h [7] [µg/mL] | further results
1 | C[C@H]1COc2c(N3CCN(C)CC3)c(F)cc3c(=O)c(C(=O)O)cn1c23 [levofloxacin] | 0.125 (≈ 0.346 µM) | 0.25 (≈ 0.692 µM) | 0.125 (≈ 0.346 µM) | 0.25 (≈ 0.692 µM) | 0.063 (≈ 0.174 µM) | 0.5 (≈ 1.38 µM) | 0.063 (≈ 0.174 µM) | 0.5 (≈ 1.38 µM) | 32 (≈ 88.6 µM) | 16 to 32 (≈ 44.3 to 88.6 µM) | 128 (≈ 354 µM) | 0.063 (≈ 0.174 µM) | 0.25 (≈ 0.692 µM) | 0.75 (≈ 2.08 µM) | 1.25 (≈ 3.46 µM) | – | – | – | – | – | MIC [2]: 32 µg/mL (≈ 88.6 µM)
2 | CC1(C)S[C@@H]2[C@H](NC(=O)[C@H](N)c3ccc(O)cc3)C(=O)N2[C@H]1C(=O)O [amoxicillin] | 0.031 (≈ 0.0848 µM) | 0.063 (≈ 0.172 µM) | 0.063 (≈ 0.172 µM) | 0.125 (≈ 0.342 µM) | 0.063 (≈ 0.172 µM) | 0.25 (≈ 0.684 µM) | 0.063 (≈ 0.172 µM) | 0.25 (≈ 0.684 µM) | – | 0.031 (≈ 0.0848 µM) | 0.125 (≈ 0.342 µM) | 0.031 (≈ 0.0848 µM) | 0.125 (≈ 0.342 µM) | 0.063 (≈ 0.172 µM) | 0.25 (≈ 0.684 µM) | – | – | – | – | – | –
3 | Cc1ncc([N+](=O)[O-])n1CCO [metronidazole] | 32 (≈ 187 µM) | 192 (≈ 1120 µM) | 2 (≈ 11.7 µM) | 4 (≈ 23.4 µM) | 32 (≈ 187 µM) | 256 (≈ 1500 µM) | 32 to 64 (≈ 187 to 374 µM) | 256 (≈ 1500 µM) | 32 (≈ 187 µM) | 16 to 32 (≈ 93.5 to 187 µM) | 256 (≈ 1500 µM) | 2 (≈ 11.7 µM) | 4 (≈ 23.4 µM) | 1 (≈ 5.84 µM) | 2 (≈ 11.7 µM) | – | – | – | – | – | MIC (H. pylori OX.63): 64 µg/mL (≈ 374 µM); MIC ([2]; 48 h): 24 to 64 µg/mL (≈ 140 to 374 µM)
4 | O=c1cc(-c2ccc(O)c(O)c2)oc2cc(O)cc(O)c12 [LUT, luteolin] | 125 (≈ 437 µM) | 1250 (≈ 4370 µM) | 125 (≈ 437 µM) | 1250 (≈ 4370 µM) | 125 (≈ 437 µM) | 1250 (≈ 4370 µM) | 125 (≈ 437 µM) | 1250 (≈ 4370 µM) | – | 125 (≈ 437 µM) | 1250 (≈ 4370 µM) | 125 (≈ 437 µM) | 1250 (≈ 4370 µM) | 125 (≈ 437 µM) | 1250 (≈ 4370 µM) | 125 (≈ 437 µM) | 14.7 | 87.5 | 8.64 (≈ 30.2 µM) | 5.12 (≈ 17.9 µM) | MBC [2]: 1250 µg/mL (≈ 4370 µM); reduction of viability (H. pylori ATCC 43504 [3]; four times the MIC, 12 h): ~3 log10; antibiofilm activity ([4]; at test concentrations (sub-MICs)): did not show antibiofilm activity; CC50 at 48 h [8]: 8.36 µg/mL (≈ 29.2 µM); CC50 at 48 h [9]: 49.8 µg/mL (≈ 174 µM); CC50 at 48 h [10]: 5.12 to 49.8 µg/mL (≈ 17.9 to 174 µM); IC50 [11]: 402 µM; slope ± SE [11]: 2.16 ± 0.080
5 | O=C1C[C@@H](c2ccc(O)cc2)Oc2cc(O)cc(O)c21 [NRG, naringenin] | 100 (≈ 367 µM) | 1000 (≈ 3670 µM) | 100 (≈ 367 µM) | 1000 (≈ 3670 µM) | 100 (≈ 367 µM) | 1000 (≈ 3670 µM) | 100 (≈ 367 µM) | 1000 (≈ 3670 µM) | – | 100 (≈ 367 µM) | 1000 (≈ 3670 µM) | 100 (≈ 367 µM) | 1000 (≈ 3670 µM) | 100 (≈ 367 µM) | 1000 (≈ 3670 µM) | 100 (≈ 367 µM) | 16.5 | 95 | 93.7 (≈ 344 µM) | 46.6 (≈ 171 µM) | reduction of viability (H. pylori ATCC 43504 [3]; at the MIC, 48 h): ~1 log10; reduction of viability (H. pylori ATCC 43504 [3]; five times the MIC, 24 h): ~2.5 log10; reduction of viability (H. pylori ATCC 43504 [3]; five times the MIC, 36 h): ~4 log10; reduction of biofilm formation ([4]; 1/2 × MIC (NRG 50 mg/L, MCT 75 mg/L)): 85.9%; reduction of biofilm formation ([4]; 1/4 × MIC (NRG 25 mg/L)): 52.7%; CC50 at 48 h [8]: 65.2 µg/mL (≈ 239 µM); CC50 at 48 h [9]: 133 µg/mL (≈ 490 µM); CC50 at 48 h [10]: 46.6 to 133 µg/mL (≈ 171 to 490 µM); IC50 [11]: 575 µM; slope ± SE [11]: 1.38 ± 0.045

From paper PMC7439261 (ACS Omega, 2020)
